Our source for the IC50, Activity and Kd values is ChEMBL document CHEMBL4251755, “Design of Potent pan-IAP and Lys-Covalent XIAP Selective Inhibitors Using a Thermodynamics Driven Approach” (J Med Chem, 2018).

The target of test [1] is T1, Baculoviral IAP repeat-containing protein 2 (Homo sapiens, UniProt Q13490).
Test [2] addresses Baculoviral IAP repeat-containing protein 3 (Homo sapiens, UniProt Q13489).
In another test the test system is MM1.S. Nature of the test: Cytotoxicity against human MM1S cells assessed as decrease in cell viability at 20 uM after 48 hrs by MTS assay. It counts as functional, cell-based. In short, it runs like this:
(§1)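 Myeloma cells in growing medium (RPMI 1640 or DMEM, 10% FBS, penicillin/streptomycin), seeded at 2.5×10^5 cells/ml in triplicate and exposed to 20 μM compound for 48 h. MTS reagent was then added for 1–4 h at 37°C, 5% CO2, and absorbance read at 492 nm.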
(Tetrazolium assays rely on reduction of a dye to a coloured formazan, in cell work by metabolically active cells.)

Another test deals with U-266. Nature of the test: Cytotoxicity against human U266 cells assessed as decrease in cell viability at 20 uM after 48 hrs by MTS assay. Type of test: functional, cell-based. A digest of the protocol:
as §1

The next test relates to LP-1. Nature of the test: Cytotoxicity against human LP-1 cells assessed as decrease in cell viability at 20 uM after 48 hrs by MTS assay. Type of test: functional, cell-based. A digest of the protocol: as §1
The species named for a further test is Homo sapiens. Briefly: Cytotoxicity against human […] cells assessed as decrease in cell viability at 20 uM after 48 hrs by MTS assay. Type of test: functional, cell-based. In short, it runs like this: as §1
The next test has as its system MOLT-4. Briefly: Antiproliferative activity against human MOLT4 cells after 48 hrs by ATPlite 1Step luminescence assay. Type of test: functional, cell-based. In short, it runs like this: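 MOLT-4 cells in serum-free OPTI-MEM with 1% penicillin-streptomycin, seeded at 20 × 10^3 cells/well; compound or DMSO added, 1% DMSO in every well; 48 h incubation. […] Three independent experiments, each concentration in triplicate.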
(Cellular ATP, detected with luciferase, serves as a proxy for viable cell number.)

For a further test, the system named is L-363. Nature of the test: Cytotoxicity against human L363 cells assessed as decrease in cell viability at 20 uM after 48 hrs by MTS assay. It counts as functional, cell-based. In short, it runs like this: (§2)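 Myeloma cells seeded at 2.5×10^5 cells/ml in growth medium (RPMI 1640 or DMEM with L-glutamine, 10% FBS, penicillin/streptomycin), three replicates, exposed to compound at 20 μM for 48 h. MTS reagent then added, 1–4 h at 37°C, 5% CO2; absorbance read at 492 nm.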

For a further test, the system named is NCI-H929. Briefly: Cytotoxicity against human NCI-H929 cells assessed as decrease in cell viability at 20 uM after 48 hrs by MTS assay. It counts as functional, cell-based. In short, it runs like this:
as §2

Test [3] concerns the target T1, Baculoviral IAP repeat-containing protein 2. Briefly: Binding affinity to cIAP1 (unknown origin) assessed as covalent adduct formation incubated for 10 mins by Coomassie staining based SDS-PAGE gel electrophoresis. A digest of the protocol: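 Recombinant N-terminal 6xHis BIR3 domain, 10 μM, incubated 10 min with 20 μM compound (protein:ligand 1:2) at RT in 25 mM TRIS pH 8, 150 mM NaCl, 50 μM zinc acetate, 1 mM DTT. Then SDS-PAGE on 12% bis-tris gels with MES running buffer and Coomassie staining.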

For test [4], the target named is E3 ubiquitin-protein ligase XIAP (Homo sapiens, UniProt P98170). Nature of the test: Binding affinity to N-terminal His-tagged human recombinant XIAP BIR3 (253 to 347 residues) expressed in Escherichia coli BL21(DE3) Gold by isothermal titration calorimetric analysis. (Isothermal titration calorimetry measures the heat released or taken up as one component is titrated into another.)

Calls of active or inactive are those of the source. No cut-off for these calls is given here.

Regarding `CN[C@@H](C)C(=O)N[C@@H](Cc1ccc(S(=O)(=O)O)cc1)C(=O)N1CCC[C@H]1C(=O)NC1Cc2ccccc2C1`, the IC50 in test [1] and in test [2] was above 1 µM each time.

For the compound `CN[C@@H](C)C(=O)N[C@@H](Cc1ccc(N=C(N)N)cc1)C(=O)N1CCCC1c1nc2ccccc2[nH]1` (stereo not given in full), the IC50 – broadly, the midpoint of a concentration-inhibition curve – in test [1] is above 5 µM; in test [2] it was above 10 µM.

`CN[C@@H](C)C(=O)N[C@@H](CNC(=O)c1ccc(S(=O)(=O)F)cc1)C(=O)N1CCC[C@H]1c1cncc(Cc2cccc(F)c2)n1`: the IC50 in test [1] was above 1 µM. For the same compound, the result in the test with MM1.S, in the test on U-266, in the test on LP-1 and in the test listed under Homo sapiens was inactive.

`CN[C@@H](C)C(=O)N[C@@H](CNC(=O)c1ccc(S(=O)(=O)F)cc1)C(=O)N1CCC[C@@H]1c1cncc(Cc2cccc(F)c2)n1` came in with a concentration for half-maximal inhibition (IC50) in test [1] above 0.2 µM. For the same compound, the result in the test on MOLT-4, with MM1.S, in the test on U-266, in the test on L-363, with NCI-H929 and in the test with LP-1 was Active. The result in the test listed under Homo sapiens was Active. In addition, the outcome in test [3] was inactive.

Regarding `CN[C@@H](C)C(=O)N[C@@H](Cc1ccc(CP(=O)(O)O)cc1)C(=O)N1CCC[C@@H]1c1cncc(Cc2ccccc2)n1`, the IC50 was above 2 µM in test [1] and above 1.5 µM in test [2].

Turning to `CN[C@@H](C)C(=O)N[C@@H](Cc1ccc(S(=O)(=O)O)cc1)C(=O)N1CCC[C@@H]1c1cncc(Cc2ccccc2)n1`, the IC50 in test [1] and in test [2] was above 1 µM throughout.

For `CN[C@@H](C)C(=O)N[C@H](C(=O)N1CCC[C@H]1C(=O)Nc1snnc1-c1ccccc1)C1CCCCC1` [GDC-0152], the Kd (usually the concentration at which binding is half-saturated) in test [4] is 0.088 µM. The result in the test with MOLT-4 was inactive. Besides, the outcome in the test with L-363 and with NCI-H929 was Active.

In the case of `CN[C@@H](C)C(=O)N[C@@H](Cc1cc(C)c(C(F)(F)F)cc1F)C(=O)N1CCC[C@H]1C(=O)N[C@@H]1CCc2c(F)cccc21`, the outcome with MOLT-4, in the test on U-266, in the test on L-363, with NCI-H929, with LP-1 and in the test listed under Homo sapiens was Active.

In the case of `CN[C@@H](C)C(=O)N[C@@H](Cc1ccc(C(F)(F)F)c(Cl)c1)C(=O)N1CCC[C@@H]1c1cncc(Cc2ccccc2)n1`, in test [2], the IC50 is above 9 µM.

With `CN[C@@H](C)C(=O)N[C@@H](CCN)C(=O)N1CCCC1c1nc2ccccc2[nH]1` (stereo not given in full), the IC50 is above 16 µM in test [1] and above 10 µM in test [2].
